Measurements as given in the array DNA melting data of Ke et al. (doi:10.1101/2024.01.08.574731).

What was measured:
[1] = melting temperature; fluorescence melt of hairpins on a sequencing array, two-state fit, raised by 9.35 °C to match UV melts; details: sodium 0.088 M
Outline: (§1)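 Bootstrapped two-state fits yielded melting temperature and folding enthalpy for library hairpins. Cy3 fluorescence, with annealed Cy3 and quencher oligos, was imaged on a sequenced MiSeq flow cell in 50 mM Na-HEPES pH 8.0, 25 mM NaCl in 2.5 °C steps up to 60 °C, and normalised to pre-quench Cy3 and to control constructs. Four replicates were combined by inverse variance, and fitted temperatures were raised by 9.35 °C to match UV melts.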

[2] = folding enthalpy; higher = less favourable; fluorescence melt of hairpins on a sequencing array, two-state fit; details: sodium 0.088 M
Outline: as §1

GCAGGCGAAAGCCTTTGC ((((((....)))..))) gave a Tm [1] of 41 °C and a folding enthalpy [2] of -11 kcal/mol.
Work on GCAGGGCGAAAGCCTTGC (((.(((....))).))) yielded a Tm [1] of 61.2 °C and a folding enthalpy [2] of -40.3 kcal/mol.
For GCAGGGCGAAAGCTATGC (((..((....))..))), the Tm [1] was 54.1 °C and the folding enthalpy [2] was -20.4 kcal/mol.
With GCAGGGCGAAAGCTCCGC ((.(.((....)).).)) the Tm [1] was 49.5 °C and the folding enthalpy [2] was -17.6 kcal/mol.
With GCAGGGCGAAAGCTGTGC (((..((....))..))) the Tm [1] was 52.2 °C and the folding enthalpy [2] was -21.7 kcal/mol.
For GCAGGTCGAAAGACATGC (((.(((....))).))), the Tm [1] was 64.2 °C and the folding enthalpy [2] was -40.4 kcal/mol.
Work on GCAGGTCGAAAGACGTGC (((.(((....))).))) yielded a Tm [1] of 62.8 °C and a folding enthalpy [2] of -42.9 kcal/mol.
In the case of GCAGGTTCGAAAGAATGC (((..(((....)))))), the Tm [1] is reported as 30.9 °C and the folding enthalpy [2] is reported as -11.1 kcal/mol.
GCAGTACGAAAGTAGTGC (((.(((....))).))) gave a Tm [1] of 57.6 °C and a folding enthalpy [2] of -47 kcal/mol.
GCAGTACGAAAGTATGC (((.(((....)))))) showed a Tm [1] of 48.4 °C and a folding enthalpy [2] of -31.3 kcal/mol.
With GCAGTAGGAAACTGTTGC (((..((....))..))) the Tm [1] was 32.2 °C and the folding enthalpy [2] was -18.3 kcal/mol.
In the case of GCAGTCCCGAAAGGGTGC (((..(((....)))))), the Tm [1] is reported as 43.5 °C and the folding enthalpy [2] is reported as -15.3 kcal/mol.
With GCAGTCCGAAAGGATGC (((.(((....)))))) the Tm [1] was 52.3 °C and the folding enthalpy [2] was -32.1 kcal/mol.
Sequence GCAGTCGAAAGACCATGC ((((((....)))..))) has a Tm [1] of 35.1 °C and a folding enthalpy [2] of -16.2 kcal/mol.
Work on GCAGTCGAAAGACCCTGC ((((((....)))..))) yielded a Tm [1] of 33 °C and a folding enthalpy [2] of -17.3 kcal/mol.
GCAGTCGAAAGACCTGC ((((((....))).))) gave a Tm [1] of 51.2 °C and a folding enthalpy [2] of -29.9 kcal/mol.
GCAGTCGAAAGACGGTGC ((((((....)))..))) showed a Tm [1] of 48.5 °C and a folding enthalpy [2] of -19 kcal/mol.
GCAGTCGAAAGACGTGC ((((((....))).))) gave a Tm [1] of 51.8 °C and a folding enthalpy [2] of -17.4 kcal/mol.
Sequence GCAGTCGAAAGACGTTGC ((((((....)))..))) has a Tm [1] of 45.9 °C and a folding enthalpy [2] of -17 kcal/mol.
Work on GCAGTGCGAAAGCAACGC ((..(((....)))..)) yielded a Tm [1] of 58.7 °C and a folding enthalpy [2] of -15.1 kcal/mol.
GCAGTGCGAAAGCACCGC ((.((((....)))).)) gave a Tm [1] of 62 °C and a folding enthalpy [2] of -17.4 kcal/mol.
GCAGTGCGAAAGCAGTGC (((.(((....))).))) showed a Tm [1] of 66.4 °C and a folding enthalpy [2] of -37.9 kcal/mol.
Work on GCAGTGCGAAAGCATGGC ((..(((....)))..)) yielded a Tm [1] of 54 °C and a folding enthalpy [2] of -19.2 kcal/mol.
For GCAGTGCGAAAGCCCCGC ((.(.((....)).).)), the Tm [1] was 41.1 °C and the folding enthalpy [2] was -10.3 kcal/mol.
With GCAGTGCGAAAGCCCGGC ((.(.((....)).).)) the Tm [1] was 45 °C and the folding enthalpy [2] was -18.4 kcal/mol.
Sequence GCAGTGCGAAAGCGCCGC ((.(.((....)).).)) has a Tm [1] of 52 °C and a folding enthalpy [2] of -17.9 kcal/mol.
With GCAGTGCGAAAGCTCGGC ((.(.((....)).).)) the Tm [1] was 54.3 °C and the folding enthalpy [2] was -25.6 kcal/mol.
Work on GCAGTGCGAAAGCTCTGC ((((.((....)).)))) yielded a Tm [1] of 65.8 °C and a folding enthalpy [2] of -40.3 kcal/mol.
Work on GCAGTTCCGAAAGGATGC (((..(((....)))))) yielded a Tm [1] of 36.7 °C and a folding enthalpy [2] of -17.8 kcal/mol.
With GCAGTTCGAAAGAATTGC (((.(((....))).))) the Tm [1] was 52.6 °C and the folding enthalpy [2] was -38.5 kcal/mol.
For GCAGTTGGAAACAATTGC (((.(((....))).))), the Tm [1] was 46.9 °C and the folding enthalpy [2] was -31.2 kcal/mol.
In the case of GCATAACCGAAAGGTTGC (((..(((....)))))), the Tm [1] is reported as 46.6 °C and the folding enthalpy [2] is reported as -15.4 kcal/mol.
GCATAACGAAAGTTCTGC (((.(((....))).))) showed a Tm [1] of 45.6 °C and a folding enthalpy [2] of -35.4 kcal/mol.
Sequence GCATAAGCGAAAGCTTGC (((..(((....)))))) has a Tm [1] of 46.3 °C and a folding enthalpy [2] of -14.7 kcal/mol.
Sequence GCATAAGGAAACTTGTGC (((.(((....))).))) has a Tm [1] of 45.1 °C and a folding enthalpy [2] of -25.8 kcal/mol.
With GCATACGAAAGTAGTTGC ((((((....)))..))) the Tm [1] was 33.1 °C and the folding enthalpy [2] was -17.5 kcal/mol.
With GCATACGAAAGTATATGC ((((((....)))..))) the Tm [1] was 41.9 °C and the folding enthalpy [2] was -24.7 kcal/mol.
